Experimental data from paper PMC6904838 (International Journal for Parasitology: Drugs and Drug …, 2019).

Columns and labels:
[1] = test system: L. infantum promastigotes; experiment: In vitro assay on iRFP-L. infantum promastigotes; format: cell-based, Leishmania infantum
Procedure, shortened: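 iRFP-expressing L. infantum BCN150 promastigotes at 1 × 10^6 cells/mL in supplemented M199 (25 mM HEPES pH 6.9, 10% FBS). DMSO stocks were diluted in M199 to 0.01–200 μM final, with 72 h exposure at 26 °C. Viability was read as 713 nm infrared fluorescence, in triplicate. EC50 came from nonlinear fits. SIp = HepG2 72 h Alamar Blue CC50 / promastigote EC50.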

HepG2 cytotoxicity = format: cell-based; details: human, HepG2 cells (ATCC HB-8065)
Procedure, shortened: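 HepG2 human hepatocarcinoma cells in Glutamax DMEM with 10% FBS and penicillin/streptomycin, seeded and held at 37 °C under 5% CO2. Serial dilutions of test compound (0.01–200 μM) added, viability read after 72 h by Alamar Blue per manufacturer's protocol. CC50 derived by non-linear fitting of viability versus concentration.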

L. infantum amastigotes = format: cell-based, Leishmania infantum
Procedure, shortened: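 Female BALB/c mice were infected intraperitoneally with 10^8 iRFP-expressing metacyclic promastigotes. After five weeks, spleen cells were collagenase-dispersed into RPMI with 10% FBS and exposed to test compound (0.01–200 μM) at 37 °C, 5% CO2. After 72 h, amastigote viability was read by infrared fluorescence at 713 nm, and EC50 came from a nonlinear fit. HepG2 CC50 (Alamar Blue, 72 h, 0.01–200 μM) was divided by this EC50.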

With `CCCCCCCCCCCCCCCCOP(=O)([O-])OCC[N+](C)(C)C` [MTF, Miltefosine] the “SIp: Selectivity Index for promastigotes (CC50 HepG2/EC50 promastigotes)” value [1] was 8.5, the CC50 at 72 h (HepG2 cytotoxicity) was 50.4 ± 4.3 µM and the “SIa: Selectivity Index for amastigotes (CC50 HepG2/EC50 amastigotes)” value (L. infantum amastigotes) was 21.
